A1 inh = inhibitors of the anti-apoptotic protein A1, read as caspase activation; AID 2462; caspase activation, % (no concentration beside the values); MEF A1-2A-BIM cells, Caspase-Glo 3/7 luminescence, 3 h; percent of clofoctol response, vehicle zero; 330,000 tested, 0.066% active;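 active = over half of replicate activation scores above 10%, or exactly half above 10 with the replicate mean above 10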
TAG inh = triacylglycerol accumulation inhibition; 230,000 tested, 0.66% active; H9c2 cells, Nile Red lipid (TAG) fluorescence; cells loaded with 200 µM oleic acid; AID 651582; inhibition, % at 12.5 µM;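 active = pattern-corrected inhibition of lipid staining of at least 50% with the nuclear-stain viability signal not falling by more than 50%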
SR-BI DiI-HDL act = activators of SR-BI mediated HDL lipid uptake; CHO ldlA[mSR-BI] cells, DiI-HDL uptake fluorescence, 3 h; 100 = double the neutral-control signal; activation, % at 12.5 µM; 320,000 tested, 0.096% active; AID 504775;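 active = mean replicate activation of at least 60% and every replicate at or above 60%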
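Test system: SR-BI-overexpressing, LDLR-lacking CHO cells; Also added: labelled HDL, 10 µg/mL; Measured by: bottom-read cell fluorescence after medium removal, ex 550/em 595 nm; Timing: 3 h uptake period with compound, 37 °C; Buffer or medium: F12, 0.5% BSA, 25 mM HEPES; Doses: single compound concentration, delivered by pin transfer.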
Vif imaging = inhibitors of HIV Vif. 340,000 tested, 0.35% active. inhibition, % at 7.49 µM. HEK293T cells, Vif self-association by quenched fluorescence, imaging, 24 h; in the data active = inhibition above about 50%, passing the limit was not always enough
SR-BI HDL uptake = inhibitors of mouse SR-BI mediated HDL lipid uptake | inhibition, % at 12.5 µM | AID 488896 | Q61009 | ldlA[mSR-BI] CHO cells, DiI-HDL uptake fluorescence, 3 h | 320,000 tested, 0.96% active;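 active = mean replicate inhibition of at least 70% and a set share of replicates each scoring 70 or more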
Target sequence (Q61009 whole entry, looked up): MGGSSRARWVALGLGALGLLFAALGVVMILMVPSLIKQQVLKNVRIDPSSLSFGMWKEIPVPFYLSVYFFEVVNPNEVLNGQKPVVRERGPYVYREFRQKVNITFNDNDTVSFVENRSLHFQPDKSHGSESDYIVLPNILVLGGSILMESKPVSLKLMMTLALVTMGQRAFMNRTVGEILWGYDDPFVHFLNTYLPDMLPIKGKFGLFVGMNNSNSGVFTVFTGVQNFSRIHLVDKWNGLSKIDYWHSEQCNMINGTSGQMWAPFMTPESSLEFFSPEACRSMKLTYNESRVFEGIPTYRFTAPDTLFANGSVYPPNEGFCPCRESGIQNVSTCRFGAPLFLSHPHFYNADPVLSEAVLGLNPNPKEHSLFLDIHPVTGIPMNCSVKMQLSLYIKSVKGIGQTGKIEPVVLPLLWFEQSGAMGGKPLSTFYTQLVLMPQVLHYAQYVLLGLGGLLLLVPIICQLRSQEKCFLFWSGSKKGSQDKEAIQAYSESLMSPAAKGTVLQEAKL
A number is an active result; 0 = inactive; - = not tested or not shown; ! = not active in a repeat. This is a sample that favours compounds with a hit; in the whole collection about 1.6% have one here.

SMILES	A1 inh	TAG inh	SR-BI DiI-HDL act	Vif imaging	SR-BI HDL uptake
C/C(N=Nc1nc2ccccc2s1)=N\Nc1ccccc1O	0	58	-	0	-
CCCCCn1c(=O)c(-c2nc3ccccc3[nH]2)c(O)c2ccccc21	0	-	0	0	95
Cc1cc(/C=N/n2c(COc3ccccc3C)nc3ccccc3c2=O)c(O)c([N+](=O)[O-])c1	0	0	0	0	144.1
CCOc1ccccc1NC(=O)/C=C/c1ccccc1[N+](=O)[O-]	0	-	0	0	82
COc1cc2nc(NC(=O)c3ccccc3)[nH]c(=O)c2cc1OC	0	0	0	-	0
COc1c(Br)cc(Br)cc1/C=N/NC(=O)c1cccnc1	0	-	0	0	0
CCc1nc2c(OCC3CCCCC3)cccn2c1N(C)C(=O)c1ccc(C)cc1	-	0	-	0	-
COC(=O)C(Cc1csc2ccc(Cl)cc12)NC(=O)c1ccc(Cl)cc1 (configuration not stated)	0	0	0	0	0
COc1cc(C2=NOC(C(=O)N3CCCc4ccccc43)C2)cc(OC)c1OC (configuration not stated)	0	-	0	0	82
COC(=O)c1ccc(NC(=O)CN2CCCC2)cc1	0	0	0	0	0
O=C(CN1CCCc2ccccc21)N/N=C/c1c(O)ccc2ccccc12	0	-	195	0	0
CC(C)Oc1ccc(CN2CCC2(C)C(=O)Nc2ccc(Cl)c(Cl)c2)cc1 (configuration not stated)	-	0	-	58	-
COC(=O)c1c(C)cc(C)c2c1CC(C)(C)C2=O	0	0	0	0	0
NC(=O)c1cc(N2C(=O)C=CC2=O)ccc1Cl	0	-	0	0	0
COc1cc(/C=C(\C#N)c2nc3ccccc3[nH]2)c([N+](=O)[O-])cc1OCc1ccccc1	0	0	0	0	85
CCOC(=O)c1c(NC(=O)C2=C(C)NC(=S)NC2c2ccc(C)cc2)sc(C)c1C (configuration not stated)	0	-	0	0	72
CCCCOn1c(C)c(C(C)=O)c2c3no[n+]([O-])c3ccc21	0	0	0	0	78
COc1ccc(-c2c(-c3ccsc3)oc3ccc(N4CCOCC4)cc23)cc1	0	0	0	0	75
Cc1ccccc1-c1cnc(C(O)c2cc(Cl)cc(Cl)c2)[nH]1 (configuration not stated)	-	0	-	0	-
COc1ccccc1NC(=O)c1ccccc1NC(=O)c1ccccn1	-	0	0	51	0
COc1cc(NC(=O)C2CCC(CNS(=O)(=O)c3csc(C(N)=O)c3)CC2)cc(OC)c1 (configuration not stated)	0	-	0	0	0
Cc1ccc(NC(=O)Cn2c(O)c(N=NC(=O)c3cc4ccccc4cc3O)c3ccccc32)cc1	0	-	0	0	0
O=C(OCCc1ccccc1)c1cc(O)c(O)c(O)c1	0	0	0	51	0
O=C(CO/N=C\c1ccccc1)Nc1ccccc1C(=O)N1CCOCC1	0	-	0	0	0
C=C1C(=O)O[C@H]2C[C@]3(C)C([C@@H](OC(=O)/C(C)=C/C)[C@H]12)[C@](C)(O)CC[C@H]3O (some centres not stated)	0	-	0	0	0
SMILES	A1 inh	TAG inh	SR-BI DiI-HDL act	Vif imaging	SR-BI HDL uptake
Cc1ccccc1C(=O)N1CCN(c2ccc(NC(=O)c3ccccc3[N+](=O)[O-])cc2)CC1	0	0	0	0	78.0
CC1=NN(c2nc(-c3ccc(C)cc3)cs2)C(=O)C1N=Nc1ccccc1O (configuration not stated)	0	-	0	0	152
COc1cc(C(=O)OCCN2CCOCC2)cc(OC)c1OC	0	-	0	0	0
O=C(Cn1ncc(Cl)c(Cl)c1=O)NC(=O)NC1CCCCC1	0	56.3	0	0	0
CCSc1nnc(N2C(=O)c3ccc(C(=O)c4ccc(C(=O)O)cc4)cc3C2=O)s1	0	0	0	0	0
CC(C)c1ccc(NC(=O)Nc2nc(C(N)c3ccccc3Cl)cs2)cc1 (configuration not stated)	-	0	-	0	-
COc1cc(OC)cc(-c2sc3ccc(OC)cc3c2C#CC(C)(C)O)c1	0	-	0	0	0
CSCCNC(=O)Nc1c(-c2c(Cl)cccc2Cl)noc1C	0	0	142	0	0
COc1cc(OC)cc(C(=O)N[C@H](C(=O)Nc2nc(-c3ccc(OC)c(OC)c3)cs2)C(C)C)c1	0	0	-	-	-
CC(C)C(NC(=O)c1ccccc1NC(=O)C(C)(C)C)C(=O)N1CCOCC1 (configuration not stated)	0	0	0	69.1	0
COc1cccc(/C=C/C(=O)OCC(=O)c2c[nH]c3ccccc23)c1	-	0	0	0	0
CCOc1ccc(NC(=O)CN2CCN(CC(=O)Nc3ccccc3OC)CC2)cc1	0	-	0	0	78
CCOC(=O)N1CCN(C(=O)CSCC(=O)Nc2nc(-c3ccc(OC)cc3)cs2)CC1	0	-	0	0	0
O=[N+]([O-])/C=C/c1cn(Cc2ccc(Cl)cc2)c2ccccc12	9.1	-	0	0	0
O=C(CN(Cc1ccco1)C(=O)CCC(=O)Nc1ccccn1)NCc1ccccc1	0	-	0	0	0
CC(=O)c1cnc(-c2ccccn2)s1	0	0	0	0	0
O=C(CCCOc1ccc(Cl)cc1Cl)N/N=C/c1cccc([N+](=O)[O-])c1	0	0	330	0	0
CCN(C(=O)COc1ccc(C)cc1OC)c1cccc2ccccc12	0	0	0	56.6	0
O=C(CN1CCCCC1)NC(=O)NC1CCCC1	0	-	0	0	0
CN(C)S(=O)(=O)c1cccc(C(=O)NC2CCSc3ccccc32)c1 (configuration not stated)	0	0	0	98.7	0
Cc1ccc(-c2nn3c(C)nnc3c3ccccc23)cc1S(=O)(=O)NCc1ccccc1	0	-	0	87	0
COc1cc2c(cc1OC)CN(c1ccc3ccccc3n1)CC2	-	-	0	0	76
Cc1ccnc(NC(=O)CCc2c[nH]c3ccccc23)c1	0	0	0	0	0
COc1ccc(-c2nc(NC(=O)c3ccc(OCC(=O)N4CCOCC4)c(OC)c3)sc2C)cc1	0	-	0	0	71.5
NC(=S)N/N=C/c1ccc(-c2cc(Cl)cc(Cl)c2)o1	0	0	0	0	77.9
SMILES	A1 inh	TAG inh	SR-BI DiI-HDL act	Vif imaging	SR-BI HDL uptake
CN(C)c1ccc(/C=C/c2ccc3ccccc3[n+]2C)cc1	0	-	0	0	0
Cc1ccc(Cl)cc1NC(=S)N(Cc1ccccc1)Cc1cccnc1	0	0	0	0	0
O=C(Cc1ccc(F)cc1)N[C@@H]1c2ccccc2CC[C@@H]1OCc1ccccc1	-	0	0	0	0
O=C1Nc2ccccc2/C1=N/N=C/c1ccc(-c2ccc([N+](=O)[O-])cc2)o1	-	0	0	53.7	0
Cc1cc(C)nc(SCC(=O)N/N=C/c2cc(C)n(-c3ccccc3C)c2C)n1	0	-	0	0	85
COc1ccc(-c2cc3cc(F)ccc3cn2)cc1	0	0	0	0	0
COC(=O)c1cc2c(ccn2-c2ccc(F)cc2)n1Cc1ccc(OC)cc1	0	-	0	0	0
COc1ccc(-c2nnc(SCC(=O)N3CCCc4ccccc43)o2)cc1OC	0	-	0	61	0
Cc1cc(C(=O)N2CCC(Cc3ccccc3)CC2)c(C)o1	0	0	0	0	0
O=C(N/N=C/c1ccc(-c2cccc([N+](=O)[O-])c2)o1)c1ccccc1O	0	0	0	0	0
COc1ccc(C(=O)Nc2c(Cl)cc(Cl)cc2C(=O)N2CCOCC2)cc1	0	-	0	65.1	0
Cc1cc2[nH]c3c(c[n+](C)c4ccccc34)c2cc1C	0	127	0	0	0

Bioassay records deposited in PubChem by several laboratories.
